Converted amounts (≈) assume the structure as drawn. The source made the active and inactive calls. The rule behind the calls is not given here.
Columns and labels:
[1] = tested on: Mycobacterium tuberculosis; experiment: Antimicrobial activity against Mycobacterium tuberculosis H37Rv after 7 days by BacTiter-Glo assay; format: functional, organism-based; settings: 168 h
Outline: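 H37Rv in 384-well format, 10-point dose response, compounds serially diluted 1:2 from 100 thru 0.195 (top of range); DMSO carrier as 100% growth control, high amikacin as background, lower amikacin (MIC-approximating) control. After 7 days, equilibrated to room temperature, BacTiter-Glo added, 20 min at room temperature, luminescence (ATP) read.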

[2] = Cytotoxicity against mouse J774 cells assessed as cell viability at 10-fold above MIC relative to control; format: cell-based; settings: read-out: Activity
Outline: (§1)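 Uninfected J774 macrophages run in parallel to the infection assay (RPMI 1640, 1% FBS, 37 °C, 5% CO2), exposed to the same three concentrations (mid bracketing primary-screen MIC, ten-fold below and above); MTT proliferation read-out reported as percent viability.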

[3] = Cytotoxicity against mouse J774 cells assessed as cell viability at MIC relative to control; format: cell-based; settings: read-out: Activity; outline: as §1
[4] = Cytotoxicity against mouse J774 cells assessed as cell viability at 10-fold below MIC relative to control; format: cell-based; settings: read-out: Activity; outline: as §1
[5] = tested on: Mycobacterium tuberculosis; experiment: Antimicrobial activity against Mycobacterium tuberculosis H37Rv SRI 1345 infected in mouse J774 cells assessed as intracellular growth inhibition at 10-fold above MIC after 7 days relative to control; format: functional
Outline: (§2)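 Murine J774 cells in RPMI 1640 + L-glutamine/FBS, 37 °C, 5% CO2; seeded 2.0 × 10^5 per well in 10% FBS, overnight, then 1% FBS to halt division. After 24 h infected with H37Rv at MOI 5 for 4 h, washed; drug at three concentrations (mid bracketing primary-screen MIC, ten-fold below and above) for 7 days. SDS lysis, DNase, plating on 7H10 for CFU; log reduction day 0 to day 7; duplicates, rifampin control.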

[6] = tested on: Mycobacterium tuberculosis; experiment: Antimicrobial activity against Mycobacterium tuberculosis H37Rv SRI 1345 infected in mouse J774 cells assessed as intracellular growth inhibition at MIC after 7 days relative to control; format: functional; outline: as §2
[7] = tested on: Mycobacterium tuberculosis; experiment: Antimicrobial activity against Mycobacterium tuberculosis H37Rv SRI 1345 infected in mouse J774 cells assessed as intracellular growth inhibition at 10-fold below MIC after 7 days relative to control; format: functional; outline: as §2
[8] = tested on: Mycobacterium tuberculosis; experiment: Antimicrobial activity against Mycobacterium tuberculosis H37Rv SRI 1345 incubated for 7 days under aerobic condition by low-oxygen recovery assay; format: functional, organism-based
[9] = tested on: Mycobacterium tuberculosis; experiment: Antimicrobial activity against Mycobacterium tuberculosis H37Rv SRI 1345 incubated for 7 days under anaerobic condition followed by exposure to gaseous condition measured after 7 days by low-oxygen recovery assay; format: functional, organism-based
Outline: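 Microplates set up as for MIC testing, then held anaerobically (automated jar gassing) 7 days at 37 °C, moved to ambient air with 5% CO2 for 7 days; wells scored visually for turbidity/clearing. Result = lowest concentration visually inhibiting growth. Duplicates with sterility, growth and rifampin or isoniazid controls.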

[10] = tested on: Mycobacterium tuberculosis; experiment: Antimicrobial activity against Mycobacterium tuberculosis H37Rv SRI 1345 assessed as growth inhibition at MIC after 7 days by broth microdilution assay relative to control; format: functional
Outline: (§3)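 Broth microdilution per CLSI in Middlebrook 7H9 + OADC; ten two-fold dilutions; inoculum targeted 1.0 × 10^6 CFU/mL M. tuberculosis; 37 °C, ~90% humidity, 7 days. Wells scored visually for turbidity, partial or complete clearing; MIC = lowest concentration visually inhibiting growth; percent inhibition at the MIC also recorded. Duplicates; rifampin or isoniazid positive control, medium-only and organism-only controls.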

[11] = tested on: Mycobacterium tuberculosis; experiment: Antimicrobial activity against Mycobacterium tuberculosis H37Rv SRI 1345 assessed as growth inhibition after 7 days by broth microdilution assay; format: functional; settings: H37Rv SRI 1345, 168 h; outline: as §3
[12] = tested on: Mycobacterium tuberculosis; experiment: Bactericidal activity against Mycobacterium tuberculosis H37Rv SRI 1345 after 18 to 24 hrs; format: functional; settings: for MBC: Mycobacterium tuberculosis, H37Rv SRI 1345, read-out: MBC99.9
Outline: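 Following MIC testing, diluted aliquots from wells lacking macroscopic growth plated on Middlebrook 7H10 agar, 16–21 days at 37 °C, colonies counted. MBC = lowest concentration giving 99.9% kill over the MIC period (18–24 h); >40 colonies taken as rejection value; uncountable plates reported TNTC.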

With `O=C1c2ccccc2-c2nc3ccc([N+](=O)[O-])cc3c(-c3ccccc3)c21` as the compound, how does the IC50 [1] read?
Its IC50 is over 100 µM.

And the IC90 [1]?
Its IC90 is over 100 µM.

What does the source list for `O=[N+]([O-])c1ccc2nc3c(c(-c4ccccc4)c2c1)CCCCC3`?
viability [2]: < 10%; viability [3]: 79%; viability [4]: 82%; fold change (FC) [5]: 1.41; fold change (FC) [6]: 1.19; fold change (FC) [7]: 1.24; Activity [8]: Active; Activity [9]: Active; growth inhibition (GI) [10]: 76%; MIC [11]: 75 µg/mL (≈ 236 µM); IC50 [1]: 61.9 µM; IC90 [1]: 95.4 µM

With `CC1(C)CC(=O)c2c(nc3ccc([N+](=O)[O-])cc3c2-c2ccccc2)C1` as the compound, how does the IC50 [1] read?
Its IC50 is over 100 µM.

And the IC90 [1]?
The IC90 was over 100 µM.

Which IC50 [1] does the source give for `NCC[C@H](O)C(=O)N[C@@H]1C[C@H](N)[C@@H](O[C@H]2O[C@H](CN)[C@@H](O)[C@H](O)[C@H]2O)[C@H](O)[C@H]1O[C@H]1O[C@H](CO)[C@@H](O)[C@H](N)[C@H]1O` [AMIKACIN] here?
The IC50 was 0.07 µM.

What about the IC90 [1] of the same compound?
Its IC90 is 0.08 µM.

For `O=C1c2ccccc2-c2nc3ccc(Cl)cc3c(-c3ccccc3)c21`, which IC50 [1] is on record?
Its IC50 is over 100 µM.

And the IC90 [1]?
The IC90 was over 100 µM.

For `CCc1nc(N)nc(N)c1-c1ccc(Cl)cc1` [PYRIMETHAMINE], which IC50 [1] is on record?
Its IC50 is 5 µM.

What about the IC90 [1] of the same compound?
The IC90 was 5 µM.

Which viability [2] does the source give for `O=[N+]([O-])c1ccc2nc3c(c(-c4ccccc4)c2c1)CCCC3` here?
The viability was 25%.

What about the viability [3] of the same compound?
Its viability is 63%.

And the viability [4]?
Its viability is 67%.

What about the “fold change (FC)” value [5] of the same compound?
The value was 1.72.

What about the “fold change (FC)” value [6] of the same compound?
The value was 1.25.

What about the “fold change (FC)” value [7] of the same compound?
Its value is 1.8.

And the Activity [8]?
Its Activity is “Active”.

And the Activity [9]?
The Activity was “Active”.

And the “growth inhibition (GI)” value [10]?
Its value is 52%.

And the MIC [11]?
Its MIC is 12.5 µg/mL (≈ 41.1 µM).

And the IC50 [1]?
Its IC50 is 44.4 µM.

And the IC90 [1]?
The IC90 was over 100 µM.

For `Clc1ccc2nc3c(c(-c4ccccc4)c2c1)CCCC3`, which IC50 [1] is on record?
Its IC50 is over 100 µM.

What about the IC90 [1] of the same compound?
The IC90 was over 100 µM.

Which IC50 [1] does the source give for `Clc1ccc2nc3c(c(-c4ccccc4)c2c1)-c1ccccc1C3` here?
The IC50 was over 100 µM.

And the IC90 [1]?
The IC90 was over 100 µM.

Which IC50 [1] does the source give for `Clc1ccc2nc3c(c(-c4ccccc4)c2c1)CCCCC3` here?
The IC50 was over 100 µM.

And the IC90 [1]?
Its IC90 is over 100 µM.

Which IC50 [1] does the source give for `CC1(C)CC(=O)c2c(nc3ccc(Cl)cc3c2-c2ccccc2)C1` here?
Its IC50 is over 100 µM.

And the IC90 [1]?
The IC90 was over 100 µM.

Which IC50 [1] does the source give for `O=[N+]([O-])c1ccc2nc3c(c(-c4ccccc4)c2c1)Cc1ccccc1-3` here?
Its IC50 is over 100 µM.

And the IC90 [1]?
Its IC90 is over 100 µM.

What does the source list for `Clc1ccc2nc3c(c(-c4ccccc4)c2c1)Cc1ccccc1-3`?
IC50 [1]: > 100 µM; IC90 [1]: > 100 µM

Which results are given for `CC[C@@H](CO)NCCN[C@@H](CC)CO` [ETHAMBUTOL]?
IC50 [1]: < 1.56 µM; IC90 [1]: 32.8 µM

For `NNC(=O)c1ccncc1` [ISONIAZID], which IC50 [1] is on record?
The IC50 was 0.18 µM.

What about the IC90 [1] of the same compound?
The IC90 was 0.29 µM.

For `N[C@@H]1CONC1=O` [CYCLOSERINE], which IC50 [1] is on record?
The IC50 was 12.5 µM.

What about the IC90 [1] of the same compound?
The IC90 was 13.5 µM.

What does the source list for `CO[C@H]1/C=C/O[C@@]2(C)Oc3c(C)c(O)c4c(O)c(c(/C=N/N5CCN(C)CC5)c(O)c4c3C2=O)NC(=O)/C(C)=C\C=C\[C@H](C)[C@H](O)[C@@H](C)[C@@H](O)[C@@H](C)[C@H](OC(C)=O)[C@@H]1C` [RIFAMPIN]?
viability [2]: 78%; viability [3]: 86%; viability [4]: 82%; fold change (FC) [5]: 1.85; fold change (FC) [6]: 1.83; fold change (FC) [7]: 0.46; CFU [12]: 39; MBC [12]: 1.56 µg/mL (≈ 1.9 µM); growth inhibition (GI) [10]: 65%; MIC [11]: 0.049 µg/mL (≈ 0.0595 µM); IC50 [1]: 0.02 µM; IC90 [1]: 0.02 µM

With `Clc1ccc2nc3c(c(-c4ccccc4)c2c1)CCC3` as the compound, how does the viability [2] read?
The viability was under 10%.

And the viability [3]?
Its viability is 79%.

What about the viability [4] of the same compound?
The viability was 86%.

What about the “fold change (FC)” value [5] of the same compound?
The value was 3.12.

And the “fold change (FC)” value [6]?
The value was 1.82.

What about the “fold change (FC)” value [7] of the same compound?
The value was 1.

What about the Activity [8] of the same compound?
The Activity was “Active”.

What about the Activity [9] of the same compound?
The Activity was “Active”.

And the CFU [12]?
The CFU was 0.

And the MBC [12]?
Its MBC is 50 µg/mL (≈ 179 µM).

And the “growth inhibition (GI)” value [10]?
Its value is 88%.

And the MIC [11]?
The MIC was 12.5 µg/mL (≈ 44.7 µM).

And the IC50 [1]?
The IC50 was 73.4 µM.

What about the IC90 [1] of the same compound?
Its IC90 is over 100 µM.

— ChEMBL document CHEMBL3112573, “Design, synthesis and evaluation of acridine and fused-quinoline derivatives as potential anti-tuberculosis agents” (Eur J Med Chem, 2014)
